This passage reports yeast fitness results from the RNAGym collection of RNA variant scans (doi:10.1126/science.aae0568).

This sample holds only a part of the variants without activity.

The labels stand for the following.
B1: tRNA (parent)
chain: GUUCCGUUGGCGUAAUGGUAACGCGUCUCCCUCCUAAGGAGAAGACUGCGGGUUCGAGUCCCGUACGGAACG

Variants of B1 are the subject of the data set. Kind of data set: yeast fitness relative to wild type (ratio to wild type); higher = fitter; tRNA-Arg(CCU), competitive growth, 37 C, YPD. A digest of the protocol:
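For this measurement, the tRNA-Arg(CCU) gene was varied by chemical synthesis at a 3% per-site mutation rate across 69 sites, and each variant was placed at the native genomic locus in Saccharomyces cerevisiae. The pooled strains went through a 24-hour competition in YPD at 37°C in six parallel replicates, with amplicons from start and end populations read by 100-nucleotide paired-end sequencing. Darwinian fitness relative to wild type followed from the change in each genotype's frequency. Genotypes needed ≥ 100 starting reads, and estimates < 0.5 were set to 0.5.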
For the variant U8A C66A, the yeast fitness was determined as 0.568.
The value for U7C A14G A43G A69C was ≤ 0.5.
The value for U8C C24A C49U was ≤ 0.5.
In the case of U8A G9C U54A, the yeast fitness is ≤ 0.5.
The result for U8C A43C C66G reads ≤ 0.5; that for U8A C30U G63A, ≤ 0.5.
The value for U8A A43G was 0.742; that for U8A G18A C30A U32A U35G C66U A69U was ≤ 0.5; that for U7G A36C was 0.614.
The value for U8C C29G C30U C46U G48A was ≤ 0.5.
Regarding U7C C30U, the yeast fitness came out at 0.826.
The value for U7G A15G U19C A21G G41A was 0.535.
The value for U8A C22U G38C C49G was 0.602; that for U8C A36U was 0.647; that for U7C A15G G18C was ≤ 0.5.
The value for U7C U8A C62U was ≤ 0.5.
Regarding U8A U53A, the yeast fitness was ≤ 0.5.
The result for U7C A15U C34A G39C A40C G56C C61G C62G G68C reads ≤ 0.5; that for U8C A21U C34A A40C G67A, ≤ 0.5; that for U7G A21C G44C A69U, ≤ 0.5.
Turning to U7C C11A C30G C66U A69U, the yeast fitness was ≤ 0.5.
The result for U8A C24G A40G C49U G56C reads ≤ 0.5; that for U8A G12A A21G, ≤ 0.5.
The result for U8C C49G C62A reads ≤ 0.5; that for U7C A14C C30G A40C A43U C55U, 0.64.
For the variant U8C C29A C34G A36G A40C U47A U64C, the yeast fitness is ≤ 0.5.
The result for U7G U59G reads 0.705; that for U8C A37G, 0.657.
The result for U7G G25C G56A reads 0.697.
The value for U7G A15C C24U A43G G51A U54C G67C was 0.78; that for U7C C34U A45C C60G A65C was ≤ 0.5.
For U7G U13C C31U, the yeast fitness was 0.903.
U8C C22G C30G: the yeast fitness was ≤ 0.5.
The result for U8C C29A U54A reads ≤ 0.5; that for U8A C34U G67A A69G, 0.568; that for U8A A14G C46U G50C C55U A57U C62G A70U, ≤ 0.5.
As for U7C A37C C60G A65U A70C, the yeast fitness turned out to be 0.569.
Turning to U7C G17C A20G C27A G48A, the yeast fitness was 0.509.
The value for U8A G18C C24A U32C A70U was ≤ 0.5; that for U7G C11G C34U G41A was 0.525.
The value for U7C A14G A20C A57G was ≤ 0.5.
U8C A15G U16A C46U U54C: the yeast fitness stood at 0.601.
The value for U7C C22A A45C C46U was ≤ 0.5; that for U8A G48C was 0.761.
The value for U7C C30U C34A C46U G58A A65U was ≤ 0.5; that for U7G U28C was 0.808; that for U8C C24U A42U G52C was ≤ 0.5.
The result for U8A C11G C34G C60G A65U reads ≤ 0.5.
Consider U8C C22U U32C C46G U53G G68C, for which the yeast fitness was ≤ 0.5.
The value for U7C C31U A57U A69C was ≤ 0.5; that for U8A C11A C31G was ≤ 0.5; that for U7C G9C G23A A36C C66A was 0.544.
The result for U7C C31G A45U reads ≤ 0.5; that for U7G A20G C27U C49G G52C A70G, ≤ 0.5.
The value for U8C A40G A43C was 0.732.
Turning to U8A G12C U47C, the yeast fitness was ≤ 0.5.
The result for U7G G12C G23C C29G A57U C60A G68C reads ≤ 0.5; that for U7C C30U C61A, ≤ 0.5.
The result for U8A A20U A21U G25A A43U reads 0.584; that for U7C U64A, 0.923.
The result for U7C A14C A65G A70C reads ≤ 0.5; that for U8C C31G A42G, 0.624; that for U7G A21C U59A, ≤ 0.5.
On to U8C C34G G48C U59C C60A A65G, for which the yeast fitness was ≤ 0.5.
The result for U7G G23A C29U A36U reads ≤ 0.5.
As to U7G U26C C49G, the yeast fitness was ≤ 0.5.
The value for U8C G9A A20C A70U was ≤ 0.5; that for U8A C11A G56C was ≤ 0.5.
Take U8A A14C C31A: the yeast fitness is 0.571.
The value for U7C C29G was 0.677; that for U7C C29U was 0.754.
The value for U7C C33G A37G A70G was ≤ 0.5; that for U8A U28A C31G G44A G51C A65G was ≤ 0.5.
The result for U7C A37G C49A reads ≤ 0.5; that for U8C A15G, 0.969; that for U7C C27U, 0.875.
As for U8A C31G A57C C61U, the yeast fitness came out at 0.506.
The result for U8A C29A A43G A57U reads ≤ 0.5; that for U8A G18A G25A C33U G51A G56A, 0.614; that for U7C A21U C30U C33G A70U, ≤ 0.5.
With U8A G12A A14C C60U G67C, the yeast fitness was ≤ 0.5.
The result for U7G A57G reads 0.72; that for U7G G56A C62A, 0.572.
With U7G A15C U16A C33G A37C C49A U53C, the yeast fitness is ≤ 0.5.
For U7C C31G C33A C66A, the yeast fitness is ≤ 0.5.
The result for U8C C22A A42U U54C C66G reads ≤ 0.5.
The value for U7G A65G C66U was 0.876.
The result for U8C A36G G39C C49U U54G reads ≤ 0.5; that for U8C A40U A69U, 0.75; that for U8A A14G C31U G58A C61G C66U, ≤ 0.5.
U7G G25C: the yeast fitness is 0.958.
The value for U7G G41C A69C was ≤ 0.5; that for U8C C27G C29A was ≤ 0.5.
The result for U8A G18C G48C A65G reads ≤ 0.5.
The value for U8C C22A A36C C55G A65G C66G was ≤ 0.5; that for U7G U32A U35C C61G was ≤ 0.5; that for U7C A40G A42G G48A G56C was ≤ 0.5.
U7G A14G U35G C46A G63C A65U: the yeast fitness was ≤ 0.5.
The value for U7C U8A A20G C24G U64C was ≤ 0.5; that for U8A C11A C24U G67C was ≤ 0.5.
The result for U7C U53A A70G reads ≤ 0.5; that for U8C C11U G18A A20U C22G C31G, ≤ 0.5.
On to U7C G68A, for which the yeast fitness was found to be 0.87.
The value for U8A G68C was 0.661; that for U8A C31G was 0.679.
The result for U8A G10C C11U C24U A42C U47C G68C reads ≤ 0.5.
The value for U8A C11U G25A C33A A40U was ≤ 0.5; that for U8A C34U C55G was ≤ 0.5; that for U8A U35C A42C G67A was 0.568.
In the case of U8A A20C U35A G38C A69U, the yeast fitness is 0.597.
The result for U8A G10U C22U A37G reads 0.511; that for U7C C11G U32G, ≤ 0.5; that for U8A C31G A42G G52C, ≤ 0.5.
The value for U7C A21G was 0.761; that for U7C C22G C24A G25C C66G was ≤ 0.5.
The result for U8A C27A A37U G67U reads 0.612.
As for U8A G39C A57G A65G, the yeast fitness was ≤ 0.5.
The result for U8A C24A C30U C31U G48C C66U reads ≤ 0.5; that for U8C C55G, 0.671.
As for U8C C55U, the yeast fitness is 0.754.
The value for U7G C11U G12C C33U G58C was ≤ 0.5; that for U7C C49U was 0.873.
The result for U7G C31U A69U reads 0.628; that for U7C A20G C24U C49A G67C, ≤ 0.5; that for U8A G10C C29A A40U C55G, 0.533.
In the case of U7G C29G C46U G50U, the yeast fitness is ≤ 0.5.
For U8C C24G G38C U53G, the yeast fitness was found to be 0.635.
Take U8A C11U: the yeast fitness is 0.633.
The value for U7G A15G was 0.913; that for U7C G17A C62U was ≤ 0.5.
The value for U7G G10C G44C A69U was 0.617.
On to U7C G9A C31G, for which the yeast fitness was determined as 0.77.
The result for U8C C27A G52A C62G A69G reads ≤ 0.5.
The result for U8A G12A C62U reads ≤ 0.5; that for U8C C27G A42G, ≤ 0.5.
As for U7C C27U A43U C61U, the yeast fitness was ≤ 0.5.
The value for U7G G41C G58C was ≤ 0.5; that for U7C C33G was 0.58; that for U8C A21U was 0.802.
The value for U8A C55U G68A was 0.578; that for U7C U13A C24U G50U G51A U59A A65C was ≤ 0.5.
U8A U26C G52C: the yeast fitness is ≤ 0.5.
The value for U8C A15U G25A C34G G58C was ≤ 0.5; that for U8A U19C C31A U35G A43G U47C G52C G67A was 0.575; that for U7C G38A G50A G58A U59A was 0.579.
The value for U8C A42C was 0.857.
The value for U8A A14C was 0.692.
With U8A A14G, the yeast fitness came to 0.632.
The result for U8C C11U C24G A45C reads 0.629; that for U7C G18A G41A A42C G50C A70G, ≤ 0.5; that for U8A G12A C33U A65U, 0.562.
The value for U7C C11A C27G A57G was ≤ 0.5.
The value for U8C C61A was 0.763; that for U8C C61U was 0.942.
Turning to U8A C27A G68C, the yeast fitness is ≤ 0.5.
The result for U8A U32G A37G reads ≤ 0.5; that for U8A G17A C62G, ≤ 0.5; that for U7G U19A C22G C24G A40G C55G G68C, ≤ 0.5.
The result for U7G C55G reads 0.655.
The value for U7C U26G was 0.649; that for U7C U26A was 0.777.
For U8A A43U C55U, the yeast fitness was found to be 0.537.
In the case of U7C A57U, the yeast fitness is 0.749.
The result for U8C A21G U28C reads 0.637; that for U7C A37C A40C A45U A57C A70C, ≤ 0.5.
The result for U7C G63C reads 0.611; that for U7C G10C C24U C46U G63C, ≤ 0.5.
